Screening data deposited in PubChem by Broad Institute.
Compounds with a hit are over-represented: about 4% of the library has one in this group of screens.
rRNA inh HTS = reduced GFP signal of wild-type E. coli, primary screen, bacterial rRNA inhibitor project, GFP/RFP fluorescence, OD600, single point. E. coli WT GFP vs humanized-ribosome RFP mutants, 24 h; active compounds read low; DMSO median 0, no signal -100. GFP signal change (wild-type ribosome), % (concentration not given with the values). 350,000 compounds, 1.6% hits. AID 720706, 2013;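 active = significant combined selectivity score with lowered wild-type GFP, culture density cut under 30%, mutant RFP and density less affected; inactive = any of these conditions unmet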
FGF22 binding = binders of human FGF22 protein, primary screen, FGF22 synaptogenesis inhibitor project, biophysical, thermal shift, single point. recombinant FGF22 thermal shift, SYPRO orange fluorescence; percent of sucrose octasulfate shift, DMSO zero. activity (Tm shift, normalised), % at 9.99 µM. 340,000 compounds, 1.5% hits. AID 651658, 2012;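 active = mean Tm shift, scaled 0 neutral to 100 positive control, at about 1.3% or above, every replicate too, limit read from the data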
Target sequence (Q9HCT0 whole entry, looked up): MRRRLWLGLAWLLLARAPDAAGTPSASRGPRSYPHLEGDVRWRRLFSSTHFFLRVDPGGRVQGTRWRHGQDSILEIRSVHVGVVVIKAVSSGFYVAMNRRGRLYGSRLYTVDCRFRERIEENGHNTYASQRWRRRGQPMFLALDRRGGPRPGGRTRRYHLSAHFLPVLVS
FN deposit inh = inhibitors of fibronectin matrix deposition, primary screen, AH1F cells, Alexa488-fibronectin fluorescence, plate reader | AH1F fibroblasts, overnight | inhibition, % at 12.6 µM | 350,000 compounds, 0.086% hits | AID 743247, 2014;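 active = mean inhibition across replicates of 30% or more, regardless of how many single replicates reach that level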
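Material: AH1F fibroblast monolayer depositing Alexa488-labelled fibronectin into matrix | Input: 10000 AH1F cells/well | Medium: DMEM plus 2% serum, read in PBS | Reagent: Alexa488-fibronectin, 24 nM final in well | Compound dosing: One dose per compound, pinned | Schedule: 1 h adhesion, overnight exposure | Measured by: Fluorescence at 485 nm excitation, 525 nm emission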
C2C12 statin = suppressors of statin myotoxicity in C2C12 myotubes, primary screen, cell-based, single point, plate reader. C2C12 myotubes + simvastatin, ATP luminescence, 48 h; scaled: DMSO 0, geranylgeraniol control 100. 330,000 compounds, 0.78% hits. rescue of ATP level, % at 7.49 µM;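 active = mean ATP rescue above about 67%, or every replicate alone reaching that limit, limit read from the data, passing the limit was not always enough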;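 note: myotubes were challenged with 10 µM simvastatin during compound exposure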
SIRT5 block = SIRT5 desuccinylase inhibitors, primary screen, biochemical, fluorescence imaging, single point, set 5; NAD-dependent protein deacylase sirtuin-5, mitochondrial (Homo sapiens), Q9NXA8; Purified SirT5, succinyl-peptide AMC, trypsin-coupled fluorescence; inhibition, % at 15 µM; 330,000 compounds, 1.1% hits; in the data active = inhibition above about 15%
Target sequence (Q9NXA8 whole entry, looked up): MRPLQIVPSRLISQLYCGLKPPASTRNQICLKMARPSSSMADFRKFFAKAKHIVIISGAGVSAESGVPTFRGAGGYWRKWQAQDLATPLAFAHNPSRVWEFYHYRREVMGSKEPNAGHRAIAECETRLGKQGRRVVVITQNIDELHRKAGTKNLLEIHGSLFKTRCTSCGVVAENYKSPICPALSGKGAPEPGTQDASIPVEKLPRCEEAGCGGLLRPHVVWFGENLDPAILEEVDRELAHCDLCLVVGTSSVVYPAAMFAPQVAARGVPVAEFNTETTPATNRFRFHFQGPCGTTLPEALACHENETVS
E-sel inducer = E-selectin induction in HUVECs, primary screen, imaging, HUVEC, immunofluorescence imaging, single point | 260,000 compounds, 0.37% hits | P16581 | activation, % at 7.58 µM | normalized: neutral wells 0, TNF-alpha wells 100;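 active = mean E-selectin-positive cell signal at least 10% of the positive control, reached in at least 60% of replicates, without over 20% cell loss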
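Read-out basis: % PE-positive cells; Test system: HUVEC primary endothelial cells; Technique: immunofluorescence imaging; Dosing: single-point compound dose.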
Large screens that a line does not name were inactive; ! = repeats disagree.

C[C@@H]1CN([C@@H](C)CO)C(=O)c2cc(NS(=O)(=O)c3cccs3)ccc2O[C@@H](C)CCCCO[C@@H]1CN(C)Cc1ccncc1	none (no result: FN deposit inh, C2C12 statin)
O=c1[nH]cc(CN2CCOCC2)c(=O)[nH]1	FGF22 binding 43.1 (no result: SIRT5 block)
COc1ccc(/C=C2/C(=O)N(c3nc4ccccc4s3)N=C2CSc2ccc(Cl)cc2)cc1	SIRT5 block 18 (no result: C2C12 statin, E-sel inducer)
COC(=O)Cc1[nH]n(-c2nc3ccccc3s2)c(=O)c1C(C)=Nc1ccc(C)cc1	rRNA inh HTS -26, FGF22 binding 2.5 (no result: C2C12 statin, E-sel inducer)
COc1cccc(NC(=O)Cn2c(=O)oc3ccccc32)c1	none (no result: FN deposit inh, C2C12 statin, E-sel inducer)
CN(C)C(=O)c1cccc(-c2ccc3c(c2)[C@@H]2[C@@H](CCN2Cc2ccccc2F)[C@@H](CO)N3)c1	none (no result: SIRT5 block)
CCC(=O)Nc1ccc2c(c1)C(=O)N(C)[C@H]1CC[C@@H](CC(=O)O)O[C@@H]1CO2	none
COc1ccc(NC(=O)Nc2ccc3c(c2)C(=O)N([C@@H](C)CO)C[C@H](C)[C@H](CN(C)C(=O)Nc2ccc(C(F)(F)F)cc2)OCCCC[C@H](C)O3)cc1	none (no result: FN deposit inh, C2C12 statin)
O=C(c1ccco1)N1CCCN(Cc2nc(-c3cccs3)no2)CC1	SIRT5 block 21.1 (no result: C2C12 statin)
CCn1c(=O)c([N+](=O)[O-])c(N2CCN(Cc3ccc4c(c3)OCO4)CC2)c2ccccc21	rRNA inh HTS -23.9 (no result: C2C12 statin)
Cc1nnsc1S(=O)c1ccc(Cl)c(Cl)c1 (centres undefined)	none
CN(CC(=O)Nc1ccc(Cl)c(Cl)c1)C1CCCCC1	E-sel inducer 75
Cc1nc2nc(-c3ccccc3)cn2nc1C	rRNA inh HTS -26, SIRT5 block 22 (no result: FN deposit inh, E-sel inducer)
C[C@@H]1CN([C@@H](C)CO)C(=O)c2cc(NC(=O)Nc3cccc4ccccc34)ccc2O[C@@H](C)CCCCO[C@@H]1CN(C)C(=O)CCCN(C)C	none (no result: FN deposit inh, C2C12 statin)
C[C@@H]1CN([C@@H](C)CO)C(=O)Cc2cc(NC(=O)Nc3ccc(F)cc3)ccc2O[C@@H]1CN(C)Cc1ccncc1	E-sel inducer 127.5 (no result: FN deposit inh)
C[C@H](CO)N1C[C@H](C)[C@@H](CN(C)S(=O)(=O)c2cccs2)Oc2ccc(NC(=O)Cc3ccccc3)cc2CC1=O	none
Nc1cc(N)nc(SCc2ccccc2Cl)n1	none
CO[C@H]1CN(C)C(=O)c2ccc(NC(=O)C3CC3)cc2OC[C@H](C)N(C(=O)NC(C)C)C[C@@H]1C	none
COc1cc(SC)ccc1C(=O)Nc1cccc(S(=O)(=O)NC2=NCCCCC2)c1	none
Cc1ccccc1C1c2[nH]c3ccccc3c2C[C@H]2C(=O)N(C3CC3)CC(=O)N12 (some centres undefined)	E-sel inducer 54.8
CCCNC(=O)N1CC2(C1)[C@H](c1ccccc1)[C@H](CO)N2Cc1cccc(F)c1	SIRT5 block 24 (no result: FN deposit inh, C2C12 statin)
CN(C)S(=O)(=O)c1ccc2c(c1)nc(CCC(=O)NCC(=O)Nc1ccc(F)c(F)c1F)n2C	FGF22 binding 44 (no result: SIRT5 block)
C[C@H]1CCCCO[C@@H](CN(C)C(=O)Nc2ccccc2)[C@@H](C)CN([C@@H](C)CO)C(=O)c2cc(NS(=O)(=O)c3ccc(F)cc3)ccc2O1	none (no result: FGF22 binding, C2C12 statin, SIRT5 block, E-sel inducer)
COc1ccccc1CN1CC(C(=O)N(C)Cc2[nH]c3ccccc3c2C)CCC1=O (centres undefined)	E-sel inducer 119
CNC[C@@H]1Oc2ccc(NC(=O)CCCN(C)C)cc2C(=O)N([C@H](C)CO)C[C@H]1C	none
CN(C)C(=O)COC(=O)/C=C/c1cn(-c2ccccc2)nc1-c1cccs1	rRNA inh HTS -32 (no result: C2C12 statin)
Cc1ccc(S(=O)(=O)N(C)C[C@H]2Oc3ncc(-c4ccncc4)cc3C(=O)N([C@@H](C)CO)C[C@@H]2C)cc1	SIRT5 block 32
Cc1cc(C)c(C#N)c(SCCN2CCCCC2)n1	none
Cc1ccc(SC2CC(=O)N(c3ccc4c(c3)OCCO4)C2=O)cc1 (centres undefined)	FGF22 binding 43 (no result: C2C12 statin, E-sel inducer)
O=C(CN1C(=O)/C(=C/c2cccc(Br)c2)SC1=S)Nc1cccnc1	FGF22 binding 44 (no result: C2C12 statin, E-sel inducer)
C[C@@H]1CCCCO[C@H](CN(C)C(=O)Nc2ccccc2)[C@H](C)CN([C@@H](C)CO)C(=O)c2cc(NS(=O)(=O)c3ccccc3)ccc2O1	none (no result: C2C12 statin, E-sel inducer)
Cn1c(=O)c2c(nc(Sc3ncnn3CC(=O)NC(C)(C)C)n2C)n(C)c1=O	FGF22 binding 42.9 (no result: FN deposit inh, E-sel inducer)
O=S(=O)(Nc1cc(Sc2ncn[nH]2)c(O)c2ccccc12)c1ccccc1	FGF22 binding 42.9 (no result: C2C12 statin, E-sel inducer)
CC(C)CN(Cc1cc2ccccc2[nH]c1=O)C(=O)c1cccnc1	none (no result: rRNA inh HTS, FGF22 binding, SIRT5 block, E-sel inducer)
O=C(c1cccnc1)N1CC(=O)N2[C@@H](CO)[C@@H](c3ccc(C#CCC4CCCC4)cc3)[C@@H]2C1	none (no result: FN deposit inh, C2C12 statin)
O=C(COC(=O)CSc1ccc([N+](=O)[O-])cc1)NCc1cccs1	SIRT5 block 15
CCCCN(CC)CCCNC(=O)c1cc2c(=O)n(CC)c3ccccc3c2s1	C2C12 statin 97.4
O=C(/C=C/c1ccccc1[N+](=O)[O-])N1CCCCC1	FGF22 binding 43 (no result: C2C12 statin)
COc1ccc(NC(=O)N(C)C[C@H]2Oc3c(NC(=O)C4CCOCC4)cccc3C(=O)N([C@@H](C)CO)C[C@@H]2C)cc1	none (no result: FN deposit inh)
CNC[C@@H]1OCCCC[C@H](C)Oc2ccc(N(C)C)cc2C(=O)N([C@@H](C)CO)C[C@@H]1C	none (no result: FGF22 binding, FN deposit inh, SIRT5 block)
CCOC(=O)N1CCN(C(=O)CN(Cc2ccc(Cl)cc2)S(=O)(=O)c2ccc(C)cc2)CC1	none (no result: rRNA inh HTS, FGF22 binding, SIRT5 block, E-sel inducer)
O=C1C[C@H](c2ccccc2)C(=O)N[C@H](c2ccccc2)C/C=C\C[C@H](c2ccccc2)N1	none (no result: FGF22 binding, C2C12 statin, SIRT5 block, E-sel inducer)
CCS(=O)(=O)N[C@H]1CC[C@@H](CC(=O)NCc2ccc(Cl)cc2)O[C@@H]1CO	none (no result: rRNA inh HTS, FN deposit inh, E-sel inducer)
CCOC(=O)Cn1c(C)cc(COC)c(C#N)c1=O	FGF22 binding 43.0 (no result: FN deposit inh, C2C12 statin, SIRT5 block, E-sel inducer)
COC(=O)[C@@]12C[C@@H](CC(=O)NCc3cccc4ccccc34)C(=O)N(Cc3cccc4ccccc34)C1=CCC(C)(C)C2	none (no result: rRNA inh HTS, C2C12 statin)
Cc1ccc(-n2nnnc2-c2ccccc2Br)cc1	rRNA inh HTS -28.4 (no result: E-sel inducer)
O=C(Cc1ccc(Br)cc1)Nc1cccc(S(=O)(=O)N2CCOCC2)c1	rRNA inh HTS -30 (no result: E-sel inducer)
C[C@H](CO)N1C[C@H](C)[C@@H](CN(C)S(=O)(=O)c2cccs2)Oc2ccc(NC(=O)CCN3CCOCC3)cc2C1=O	E-sel inducer 62.9
COc1ccc(NC(=O)Nc2ccc3c(c2)CC(=O)N([C@@H](C)CO)C[C@H](C)[C@@H](CN(C)C)O3)cc1	none
